Screening data from PubChem BioAssay.
HIV Env fusion = HIV envelope-mediated fusion inhibition; 360,000 compounds, 1.1% hits; HeLa-JRFL Env/CEM21 cell fusion, luciferase; inhibition, % at 12.3 µM;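 active = mean replicate inhibition score of at least 50 and every replicate individually at or above 50; inconclusive = only one of the two criteria met; inactive = mean below 50 and not all replicates reaching 50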;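 note: 0% = plate neutral controls and 100% = maraviroc near 300 nM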
GalR3 antagonist = antagonists of human GalR3 | 360,000 compounds, 0.44% hits | AID 651719 | HEK293 GalR3-CNG cAMP membrane potential fluorescence; galR3 body fused to GalR1 C-terminus | O60755 | inhibition, % at 3 µM;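 active = inhibition above the screen-wide average plus 3 SD, cut at about 13% in these data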;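 note: forskolin and galanin both at EC90 stimulate the cells; cAMP rise reported by CNG channel membrane potential dye signal; 0% = forskolin plus galanin with DMSO and 100% = forskolin alone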
Target sequence (O60755 1-299 limits assumed): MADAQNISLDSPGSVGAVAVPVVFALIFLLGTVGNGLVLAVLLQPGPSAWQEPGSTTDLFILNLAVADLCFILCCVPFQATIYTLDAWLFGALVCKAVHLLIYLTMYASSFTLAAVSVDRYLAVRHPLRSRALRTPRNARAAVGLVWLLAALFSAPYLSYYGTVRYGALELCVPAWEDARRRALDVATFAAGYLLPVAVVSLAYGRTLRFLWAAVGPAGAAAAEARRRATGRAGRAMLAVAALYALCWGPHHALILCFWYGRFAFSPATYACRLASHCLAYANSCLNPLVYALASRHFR
GAA850 FXN act = activators of GAA850 frataxin (FXN) promoter; activation, % at 6 µM; AID 540364; 360,000 compounds, 0.56% hits; HEK293 lucGAA850 FXN promoter luciferase reporter, 24 h; percent of 10 µM SAHA response;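 active = activation above the average of all compounds screened plus 3 SD, cutoff fixed separately per campaign, cut at about 7.5% in these data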;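 note: 0% = DMSO wells and 100% = 10 µM SAHA wells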
V-ATPase pH = alters yeast V-ATPase proton transport; S. cerevisiae, pHLuorin cytosolic pH fluorescence; response, % at 10 µM; 350,000 compounds, 0.37% hits; AID 504577; in the data active = response mostly above about 7.3%, no sharp cut-off; inactive = mostly below about 5.4%; note: actives read high
NR2E3 ag-1 = agonists of human NR2E3 nuclear receptor. Q9Y5X4. CHO-S Gal4-NCOR/VP16-NR2E3 two-hybrid, luciferase. inhibition of corepressor binding, % at 3.98 µM. 360,000 compounds, 0.35% hits;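 active = inhibition above the mean of all tested compounds plus 3 SD, cut at about 70% in these data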;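 note: 0% = DMSO with NR2E3 transfected cells and 100% = cells lacking NR2E3 construct; higher means lower luciferase signal from less NR2E3 corepressor binding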
Target sequence (Q9Y5X4 whole entry, looked up, the tested form may be a part): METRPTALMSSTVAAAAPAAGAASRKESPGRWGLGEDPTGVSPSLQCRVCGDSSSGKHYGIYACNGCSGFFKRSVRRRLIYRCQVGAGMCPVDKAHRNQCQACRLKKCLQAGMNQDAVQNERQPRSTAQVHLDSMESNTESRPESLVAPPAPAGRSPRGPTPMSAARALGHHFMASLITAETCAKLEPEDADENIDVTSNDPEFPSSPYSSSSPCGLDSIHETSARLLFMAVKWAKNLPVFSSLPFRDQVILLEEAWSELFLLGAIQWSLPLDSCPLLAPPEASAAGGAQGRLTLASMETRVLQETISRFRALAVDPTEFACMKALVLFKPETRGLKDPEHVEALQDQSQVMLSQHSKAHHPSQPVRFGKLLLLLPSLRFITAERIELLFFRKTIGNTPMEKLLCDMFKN
NR2E3 ag-2 = NR2E3 (human) agonism; inhibition of corepressor binding, % at 4.78 µM; GST-NR2E3/biotin-RetCOR TR-FRET, 1536-well; Q9Y5X4; 320,000 compounds, 0.12% hits;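 active = percent inhibition above the cutoff of mean plus 3 SD of all tested compounds, set per screening campaign, cut at about 20% in these data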;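 note: 0% = DMSO wells and 100% = biotin wells as full block of FRET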
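System: GST-NR2E3 and biotin-RetCOR proteins; probe or stimulus: 7 nM biotin-RetCOR; doses: compound at 4.8 µM, single dose; schedule: Compound–protein incubation for 5 h at 4 °C; detection: time-resolved FRET; read-out: percent inhibition; controls: biotin wells as high control, 0.6% DMSO wells as low control; format: 1536-well plates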
NR2E3 ag confirm = NR2E3 agonism confirmed in two-hybrid assay; AID 624378; CHO-S mammalian two-hybrid NR2E3-NCOR, luciferase luminescence; 2,300 compounds, 51% hits; shares compounds with NR2E3 ag-1; inhibition, % at 3.98 µM;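 active = average inhibition above a cutoff equal to the mean inhibition of all tested compounds plus one SD, cut at about 70% in these data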;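 note: 0% = DMSO in NR2E3 cells and 100% = DMSO in cells lacking NR2E3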
VP16 counter = GAL4-VP16 reporter inhibition in NR2E3 agonist counterscreen; shares compounds with NR2E3 ag-1; 2,300 compounds, 29% hits; inhibition, % at 3.98 µM; CHO-S GAL4-VP16 luciferase reporter, luminescence;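 active = mean inhibition above a cutoff equal to the average over all tested compounds plus one standard deviation, cut at about 70% in these data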;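 note: luciferase from a UAS reporter driven by GAL4-VP16 transactivation; 0% = DMSO with VP16-transfected cells and 100% = DMSO with cells lacking VP16; higher means less reporter light so more repression of VP16 activity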
Numbers without * were called inactive; ? = inconclusive; · = not tested or not shown; [ ] = another dose, or the depositor's remark. The list is not random: actives were taken first. Their share in the collection is about 2.2%.

SMILES	HIV Env fusion	GalR3 antagonist	GAA850 FXN act	V-ATPase pH	NR2E3 ag-1	NR2E3 ag-2	NR2E3 ag confirm	VP16 counter
Cc1nc2ccc(S(=O)(=O)Nc3cccc(-c4nc5cccnc5s4)c3)cc2s1	0.0	·	0.5	0.8	70.6*	6.2	75.5*	45.3
C[C@H](CO)N1C[C@H](C)[C@H](CN(C)C(=O)Nc2ccc(C(F)(F)F)cc2)Oc2c(NS(=O)(=O)c3ccccc3)cccc2C1=O	-22.7[16.7 µM]	·	·	·	·	·	·	·
O=C(Cc1ccncc1)NCC[C@@H]1CC[C@H](NC(=O)Nc2ccc(Cl)cc2)[C@H](CO)O1	-9.3[16.7 µM]	·	·	·	·	·	·	·
CCCC(=O)Nc1ccc2c(c1)C(=O)N(C)[C@H]1CC[C@H](CC(=O)N3CCc4ccccc4C3)O[C@H]1CO2	-3.7[16.7 µM]	·	·	·	·	·	·	·
O=C(NCCC1=CCCCC1)c1ccc(Cl)cc1	·	·	·	·	·	1.5	·	·
O=[N+]([O-])c1cc(-c2ccccc2)cc([N+](=O)[O-])c1O	1.5	-4.2	1.3	-1.2	79.5*	·	100.4*	89.1*
CCN1C(=O)[C@H]2[C@@H](c3ccc(C)cc3)N3C(=O)N(c4ccc(C)cc4)C(=O)[C@@]3(Cc3ccc(Cl)cc3)[C@H]2C1=O	-9.7	-9.4	-1.8	-1.3	-14.6	2.7	·	·
C[C@@H]1CN([C@@H](C)CO)C(=O)c2cccc(NS(=O)(=O)c3ccc(Cl)cc3)c2O[C@@H]1CN(C)S(=O)(=O)c1cn(C)cn1	-17.0[16.7 µM]	·	·	·	·	·	·	·
C/C(=N\NC(=S)NCCc1ccccc1)c1ccc(Cl)cc1	-5.6	1.5	1.4	-2.2	54.4	-1.8	20.3	-25.2
Cc1cccc(OCCCC(=O)Nc2nc3ccccc3[nH]2)c1	-3.9	-3.8	0.4	0.5	52.6	-1.6	72.4*	-17.6
COc1ccc(C(CC(=O)c2ccc(C)cc2)Sc2ccccc2N)cc1 (stereo not given)	-66.3	-6.8	3.4	-2.4	-70.3	·	·	·
Cc1ccc(C=C2SC(=S)N(CCCC(=O)Nc3cccc(C(=O)O)c3)C2=O)cc1	5.7	-3.0	-4.0	·	72.8*	·	32.1	88.0*
Cc1nn(Cc2ccc(Cl)cc2)c(C)c1NC(=O)c1cc(-c2ccco2)on1	37.2	-3.8	-0.9	-7.7	25.1	2.0	·	·
CO[C@H]1CN(C)C(=O)c2ccc(NC(=O)c3ccno3)cc2OC[C@@H](C)NC[C@H]1C	4.5[16.7 µM]	·	·	·	·	·	·	·
Cc1noc(C)c1NC(=O)Nc1ccc2c(c1)C(=O)N([C@H](C)CO)C[C@H](C)[C@@H](CN(C)C(=O)c1ccccc1)OCCCC[C@H](C)O2	7.2[16.7 µM]	·	·	·	·	·	·	·
Cc1ccc(S(=O)(=O)N(C)C[C@@H]2Oc3c(NC(=O)Nc4ccc5c(c4)OCO5)cccc3C(=O)N([C@@H](C)CO)C[C@@H]2C)cc1	-4.0[16.7 µM]	·	·	·	·	·	·	·
COc1ccc(C=NNC(=S)NC23CC4CC(CC(C4)C2)C3)cc1OC	0.4	-3.5	0.6	0.9	64.4	·	2.4	12.4
Cc1noc(C)c1NC(=O)Nc1ccc2c(c1)C(=O)N([C@@H](C)CO)C[C@H](C)[C@@H](CN(C)C(=O)Nc1c(C)noc1C)OCCCC[C@H](C)O2	9.0[16.7 µM]	·	·	·	·	·	·	·
CC(/C=N/n1c(-c2cccnc2)n[nH]c1=S)=C\c1ccccc1	25.3	-2.8	0.5	-2.6	-15.4	1.2	·	·
Cc1ccc(Nc2nc(N)c([N+](=O)[O-])c(N3CCOCC3)n2)cc1C	·	-0.7	4.1	-5.5	47.6	-2.4	5.9	-17.8
COC(=O)c1ccc(NC(=S)NCCC2=CCCCC2)cc1	?	-5.6	0.8	-1.4	-17.8	2.6	·	·
CCN(CC)C(=O)C1CCN(S(=O)(=O)c2ccc3oc4ccccc4c3c2)CC1	·	-3.6	-0.4	-1.1	76.8*	-0.4	64.8	58.4
CCCCCCCCn1ccc(=N)cc1	20.9	-3.9	-4.6	-8.1	9.3	-1.2	·	·
CN(CC(=O)Nc1cccc(F)c1)C(=O)CCN1C(=O)C2CC=CCC2C1=O (stereo not given)	·	-4.4	-0.2	-0.8	95.5*	-0.9	3.7	-10.9
Cc1ccc(/C=C2\SC(=S)N(CCCC(=O)NNC(=O)c3ccccc3O)C2=O)cc1	95.8*	3.0	-16.6	-0.2	69.4	0.1	67.2	73.0*
SMILES	HIV Env fusion	GalR3 antagonist	GAA850 FXN act	V-ATPase pH	NR2E3 ag-1	NR2E3 ag-2	NR2E3 ag confirm	VP16 counter
COCCn1c(C)c(C)c2c(NCCc3ccccc3)ncnc21	-19.5	-6.1	-8.3	-0.3	52.1	·	0.7	-94.0
CCCC(=O)Nc1ccc2c(c1)C(=O)N(C)C[C@H](OC)[C@H](C)CN(Cc1nccs1)[C@@H](C)CO2	-11.8[16.7 µM]	·	·	·	·	·	·	·
CCCOc1ccc(CN(CCC#N)C(=S)NC(=O)c2ccccc2)cc1	·	-4.1	3.5	3.8	54.0	-0.1	-3.1	14.3
O=C(COc1ccccc1)Nc1ccncc1	0.2	-1.1	0.1	3.5	-27.3	-1.9	·	·
CN(C(=O)C(C)(C)C)c1ccc(OCC(=O)N2CCc3ccccc3C2)cc1	46.7	-7.9	-1.5	-1.1	75.9*	-4.3	62.4	62.7
O=C(CCCN1C(=O)S/C(=C/C=C/c2ccccc2)C1=O)Nc1ccc(C(=O)O)cc1	-9.7	-2.0	-3.6	1.1	4.3	0.8	·	·
CO[C@H]1CC[C@H]2CCN(C)C(=O)[C@@H](C)[C@H](OC)CN(C)C(=O)c3cccc(C#N)c3OC[C@@H]1O2	-21.1[16.7 µM]	·	·	·	·	·	·	·
CCCNC(=O)N[C@H]1CC[C@H](CCn2cc(C3CCCCC3)nn2)O[C@H]1CO	-4.0[16.7 µM]	·	·	·	·	·	·	·
O=C(NCCc1ccccc1F)c1ccc2c(c1)OCCO2	75.6*	-4.1	-13.4	-1.4	72.2*	0.6	64.8	40.9
C[C@H]1CN([C@@H](C)CO)C(=O)c2ccccc2-c2ccccc2CO[C@H]1CN(C)C(=O)Cc1ccccc1	51.0[16.7 µM]	·	·	·	·	·	·	·
O=C(Nc1ccc(OC(F)F)cc1)Nc1cccc(C(F)(F)F)c1	74.9*	-5.8	-4.7	-3.9	56.7	-0.2	24.2	31.1
CCOC(=O)[C@]12CCC=C1N(Cc1cccc3ccccc13)C(=O)[C@H](CC(=O)NCC13CC4CC(CC(C4)C1)C3)C2	-62.2	-6.0	·	·	-26.7	·	·	·
CCCCCc1ccc(CC(=O)Nn2c(C)nc3ccccc3c2=O)cc1	?	-1.9	-0.6	4.7	63.6	0.4	75.8*	70.0
